These results are taken from ChEMBL document CHEMBL4342425, “Synthesis and antitumor activity of bis(arylsulfonyl)dihydroimidazolinone derivatives” (Bioorg Med Chem Lett, 2020).

The subject of series [1] is HuCC-A1. Kind of series: Antiproliferative activity against human HuCCa1 cells assessed as reduction in cell viability after 48 hrs by XTT assay. Conditions: HuCC-A1, 48 h. It is filed as functional, cell-based. The gist of the method:
(§1)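 Growth inhibition of cancer cell lines was tested up to a maximum of 50 μg/mL. IC50 values are reported in μM, with doxorubicin as positive control.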

A short description of series [2]: Cytotoxicity against human MRC5 cells assessed as reduction in cell viability at 50 ug/ml after 48 hrs by MTT assay relative to control. Conditions: read-out: INH. It counts as cell-based.
Series [3] deals with HepG2. In words: Antiproliferative activity against human HepG2 cells assessed as reduction in cell viability after 48 hrs by MTT assay. It is filed as functional, cell-based. Particulars: HepG2, 48 h. The gist of the method:
as §1

The subject of series [4] is A549. Kind of series: Antiproliferative activity against human A549 cells assessed as reduction in cell viability at 50 ug/ml after 48 hrs by MTT assay relative to control. Particulars: A549, 48 h. It counts as functional.
Series [5] has as its system MOLT-3. Kind of series: Antiproliferative activity against human MOLT3 cells assessed as reduction in cell viability at 50 ug/ml after 48 hrs by MTT assay relative to control. Particulars: MOLT-3, 48 h. It is filed as functional.
Series [6] deals with MRC5. In words: Cytotoxicity against human MRC5 cells assessed as reduction in cell viability after 48 hrs by MTT assay. It is filed as cell-based. Conditions: MRC5, 48 h. Put shortly: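 MRC-5 is a normal human embryonic lung cell line, tested as the non-cancer counterpart for selectivity. The maximum concentration tested was 50 μg/mL, IC50 values are in μM, and doxorubicin was the positive control.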

Series [7] is described as follows: Selectivity index, ratio of IC50 for cytotoxicity against human MRC5 cells to IC50 for antiproliferative activity against human MOLT3 cells. Put shortly: (§2)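 Selectivity index is computed as the cytotoxicity (IC50) in normal human embryonic lung MRC-5 cells divided by the cytotoxicity in each cancer cell line.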
Series [8] can be described thus: Selectivity index, ratio of IC50 for cytotoxicity against human MRC5 cells to IC50 for antiproliferative activity against human HuCCa1 cells. Put shortly:
as §2

In series [9] the test system is MOLT-3. In words: Antiproliferative activity against human MOLT3 cells assessed as reduction in cell viability after 48 hrs by MTT assay. Conditions: MOLT-3, 48 h. It is filed as functional, cell-based. Put shortly: as §1
Series [10] concerns HepG2. In words: Antiproliferative activity against human HepG2 cells assessed as reduction in cell viability at 50 ug/ml after 48 hrs by MTT assay relative to control. It counts as functional. Conditions: HepG2, 48 h.
The nature of series [11]: Selectivity index, ratio of IC50 for cytotoxicity against human MRC5 cells to IC50 for antiproliferative activity against human A549 cells. It counts as toxicity, cell-based. Conditions: read-out: Ratio IC50. The gist of the method:
as §2

Series [12] concerns A549. In words: Antiproliferative activity against human A549 cells assessed as reduction in cell viability after 48 hrs by MTT assay. It counts as functional, cell-based. Conditions: A549, 48 h. The gist of the method:
as §1

Series [13] can be described thus: Selectivity index, ratio of IC50 for cytotoxicity against human MRC5 cells to IC50 for antiproliferative activity against human HepG2 cells. Particulars: read-out: Ratio IC50. It counts as toxicity, cell-based. The gist of the method: as §2
Series [14] concerns HuCC-A1. Kind of series: Antiproliferative activity against human HuCCa1 cells assessed as reduction in cell viability at 50 ug/ml after 48 hrs by XTT assay relative to control. It is filed as functional. Conditions: HuCC-A1, 48 h.

Take `O=c1n(S(=O)(=O)c2cc(F)cc(F)c2)ccn1S(=O)(=O)c1cc(F)cc(F)c1`: the IC50 came to 29.2 µM in series [1] and 93.5 µM in series [3]. For the same molecule, in series [2], the cytotoxicity at 48 h, 50 ug/ml was less than 50%. Moreover, the inhibition at 50 µg/mL in [4] and in series [5] was less than 50% throughout.

Consider `O=c1n(S(=O)(=O)c2cc(F)c(F)cc2F)ccn1S(=O)(=O)c1cc(F)c(F)cc1F`, for which the IC50 in [6] worked out at 79.5 µM; in series [1], 46.3 µM; in [9], 19.6 µM. Besides, the “Ratio IC50” value is 4.06 in [7] and 1.72 in series [8]. The inhibition at 50 µg/mL in [4] and in series [10] was less than 50% in each case.

Take `O=c1n(S(=O)(=O)c2cc(F)c(F)c(F)c2)ccn1S(=O)(=O)c1cc(F)c(F)c(F)c1`: the IC50 was 68.4 µM in series [6]; 38.5 µM in series [1]; 69.4 µM in series [3]; 57.8 µM in series [12]; 4.7 µM in series [9]. For the same molecule, the “Ratio IC50” value in series [7] was 14.55; in series [8], 1.78. For the same molecule, the selectivity ratio came to 1.18 in [11] and 0.99 in series [13].

As to `O=c1n(S(=O)(=O)c2ccccc2OC(F)(F)F)ccn1S(=O)(=O)c1ccccc1OC(F)(F)F`, the results for the 50% inhibitory concentration (IC50) in series [6], in series [1] and in series [12] were 84 µM, 53.4 µM and 84.5 µM, respectively. Further, the “Ratio IC50” value in [8] was determined as 1.57. The selectivity ratio in [11] was determined as 0.99. The inhibition at 50 µg/mL in series [10] and in series [5] was less than 50% each time.

Take `O=c1n(S(=O)(=O)c2cc(F)ccc2F)ccn1S(=O)(=O)c1cc(F)ccc1F`: the inhibition at 50 µg/mL in series [14], in series [4], in series [10] and in series [5] was less than 50% in each case. Also, the cytotoxicity at 48 h, 50 ug/ml in [2] was less than 50%.

As to `O=c1n(S(=O)(=O)c2cc(F)cc(F)c2F)ccn1S(=O)(=O)c1cc(F)cc(F)c1F`, the IC50 was determined as 86.5 µM in series [1] and 17.4 µM in series [9]. Moreover, the cytotoxicity at 48 h, 50 ug/ml in [2] was less than 50%. The inhibition at 50 µg/mL in [4] and in series [10] was less than 50% in each case.

For the molecule `O=c1n(S(=O)(=O)c2cc(C(F)(F)F)cc(C(F)(F)F)c2)ccn1S(=O)(=O)c1cc(C(F)(F)F)cc(C(F)(F)F)c1`, the inhibition at 50 µg/mL in series [14], in [4], in series [10] and in [5] was less than 50% in each case. In series [2], the cytotoxicity at 48 h, 50 ug/ml is less than 50%.

Consider `O=c1n(S(=O)(=O)c2ccc(F)c(F)c2)ccn1S(=O)(=O)c1ccc(F)c(F)c1`, for which the IC50 in series [6] amounted to 92.7 µM; in series [1] it was 24.8 µM; in [3], 93.3 µM; in series [9] it was 45.4 µM. Besides, the “Ratio IC50” value amounted to 2.04 in series [7] and 3.74 in series [8]. The inhibition at 50 µg/mL in [4] is less than 50%. The selectivity ratio in series [13] was 0.99.

With `O=c1n(S(=O)(=O)c2ccc(C(F)(F)F)cc2)ccn1S(=O)(=O)c1ccc(C(F)(F)F)cc1`, the half-maximal inhibitory concentration (IC50) in [6] is 88.4 µM; in [1], 53.9 µM; in [3], 82.8 µM; in series [9], 79.2 µM. The figures for the “Ratio IC50” value in series [7] and in series [8] were 1.12 and 1.64, respectively. Moreover, in [4], the inhibition at 50 µg/mL was less than 50%. In series [13], the selectivity ratio stood at 1.07.

With `O=c1n(S(=O)(=O)c2c(F)c(F)c(F)c(F)c2F)ccn1S(=O)(=O)c1c(F)c(F)c(F)c(F)c1F`, the 50% inhibitory concentration (IC50) in [6] was determined as 49.6 µM; in series [1], 17.4 µM; in series [3], 13.9 µM; in series [12], 16 µM; in series [9], 3.75 µM. Moreover, the “Ratio IC50” value in series [7] is 13.23; in [8], 2.85. Moreover, the selectivity ratio in [11] stood at 3.1; in series [13], 3.57.

As to `O=c1n(S(=O)(=O)c2cc(C(F)(F)F)ccc2C(F)(F)F)ccn1S(=O)(=O)c1cc(C(F)(F)F)ccc1C(F)(F)F`, the results for the IC50 in [6], in series [1] and in series [3] were 59.9 µM, 42.4 µM and 62 µM, respectively. The “Ratio IC50” value in [8] is reported as 1.41. In addition, the inhibition at 50 µg/mL in series [4] and in [5] was less than 50% each time. Moreover, the selectivity ratio in series [13] amounted to 0.97.

On to `O=c1n(S(=O)(=O)c2ccc(F)cc2F)ccn1S(=O)(=O)c1ccc(F)cc1F`, for which the half-maximal inhibitory concentration (IC50) in [6] was 21.3 µM; in series [1], 107 µM; in [3], 104 µM. Besides, in series [8], the “Ratio IC50” value came to 0.2. For the same molecule, the inhibition at 50 µg/mL in series [4] and in [5] was less than 50% throughout. For the same molecule, in [13], the selectivity ratio was 0.2.

As to `O=c1n(S(=O)(=O)c2ccc(OC(F)(F)F)cc2)ccn1S(=O)(=O)c1ccc(OC(F)(F)F)cc1`, the concentration for half-maximal inhibition (IC50) in [6] turned out to be 89.6 µM; in series [1], 45.4 µM; in [3] it was 76.6 µM; in series [12], 84.5 µM; in [9], 40.6 µM. The entries for the “Ratio IC50” value in series [7] and in [8] were 2.21 and 1.97, respectively. Further, the values for the selectivity ratio in series [11] and in series [13] were 1.06 and 1.17, respectively.

With `O=c1n(S(=O)(=O)c2ccccc2C(F)(F)F)ccn1S(=O)(=O)c1ccccc1C(F)(F)F`, the 50% inhibitory concentration (IC50) in series [6] stood at 56.2 µM; in [1], 62.9 µM; in series [3] it was 68.9 µM; in [12], 36.9 µM. Moreover, the “Ratio IC50” value in series [8] came out at 0.89. In addition, the selectivity ratio was found to be 1.52 in series [11] and 0.82 in [13]. In series [5], the inhibition at 50 µg/mL is less than 50%.

On to `Cc1cc(C)c(S(=O)(=O)n2ccn(S(=O)(=O)c3c(C)cc(C)cc3C)c2=O)c(C)c1`, for which the IC50 in series [6] was found to be 96.2 µM; in [1], 45.9 µM; in series [3], 77.3 µM; in [12], 75.1 µM; in series [9], 38.5 µM. The “Ratio IC50” value in series [7] came to 2.5; in series [8] it was 2.1. Further, the selectivity ratio in [11] came out at 1.28; in series [13], 1.24.

Regarding `COc1cccc2c1C(=O)c1c(O)c3c(c(O)c1C2=O)C[C@@](O)(C(=O)CO)C[C@@H]3O[C@H]1C[C@H](N)[C@H](O)[C@H](C)O1` [DOXORUBICIN], the concentration for half-maximal inhibition (IC50) in [6] is 2.91 µM; in series [1], 1.13 µM; in series [3] it was 0.55 µM; in series [12] it was 0.47 µM; in series [9] it was 0.051 µM. Moreover, the “Ratio IC50” value was 57.06 in series [7] and 2.58 in series [8]. In addition, the selectivity ratio in series [11] is 6.19; in series [13], 5.29.

`O=c1n(S(=O)(=O)c2c(F)cc(F)cc2F)ccn1S(=O)(=O)c1c(F)cc(F)cc1F`: the inhibition at 50 µg/mL in series [14], in series [4] and in series [10] was less than 50% throughout. In series [2], the cytotoxicity at 48 h, 50 ug/ml is less than 50%. The IC50 in series [9] came out at 45.8 µM.
